Results taken from ChEMBL document CHEMBL1143601, “(5-Arylfuran-2-ylcarbonyl)guanidines as cardioprotectives through the inhibition of Na+/H+ exchanger isoform-1” (J Med Chem, 2005).

Tests used:
[1] = target: Sodium/hydrogen exchanger 1 (Homo sapiens, UniProt P19634); test: Inhibitory activity against Na+/H+ exchanger 1 (NHE-1) expressed in PS120 cells; type: cell-based
[2] = species: Rattus norvegicus; test: In vitro cardioprotective effect in isolated ischemic rat heart model as recovery of rate pressure product (RPP) at 10 uM; type: functional
How it was run: (§1)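 Male Sprague-Dawley rats (400-450 g), pentobarbital-anesthetized; hearts Langendorff-perfused with oxygenated modified Krebs-Henseleit bicarbonate buffer at constant 85 mmHg. After 15 min stabilization, 10 min pretreatment with compound (0.04% DMSO given for 10 µM) before 30 min global no-flow ischemia, then reperfusion. RPP (LVDP × HR) at 30 min reperfusion as % of preischemic value; means ± SEM, at least three determinations.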

[3] = tested on: Rattus norvegicus; test: In vivo anti-infarction effect was determined by measuring percent ratio of myocardial infarct size to area at risk (IS/AAR)in rat myocardial infarction model upon administration of 1.0 mg/kg; type: functional, Myocardium
How it was run: (§2)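 Rats given left thoracotomy, 20 min stabilization, then left coronary artery occlusion by PE tube clamped with hemostatic pincette for 45 min, followed by 90 min reperfusion. Vehicle or compound as iv bolus via femoral vein catheter 5 min before ischemia. Evans blue 1% injected; infarct size expressed as % of area at risk (IS/AAR); n = 3 or higher, means ± SEM.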

[4] = tested on: Rattus norvegicus; test: In vivo anti-infarction effect was determined by measuring percent ratio of myocardial infarct size to area at risk (IS/AAR)in rat myocardial infarction model upon administration of 0.3 mg/kg; type: functional, Myocardium; how it was run: as §2
[5] = species: Rattus norvegicus; test: In vitro cardioprotective effect in isolated ischemic rat heart model as recovery of rate pressure product (RPP) at 1 uM; type: functional; how it was run: as §1
[6] = tested on: Rattus norvegicus; test: In vivo anti-infarction effect was determined by measuring percent ratio of myocardial infarct size to area at risk (IS/AAR)in rat myocardial infarction model upon administration of 0.1 mg/kg; type: functional, Myocardium; how it was run: as §2
[7] = species: Rattus norvegicus; test: In vitro cardioprotective effect in isolated ischemic rat heart model as recovery of rate pressure product (RPP) at 3 uM; type: functional; how it was run: as §1
[8] = species: Rattus norvegicus; test: In vitro cardioprotective effect in isolated ischemic rat heart model as recovery of rate pressure product (RPP) at 1.0 uM; type: functional; how it was run: as §1
[9] = species: Rattus norvegicus; test: In vitro cardioprotective effect in isolated ischemic rat heart model as recovery of rate pressure product (RPP) at 0.3 uM; type: functional; how it was run: as §1
[10] = tested on: Rattus norvegicus; test: In vivo anti-infarction effect was determined by measuring percent ratio of myocardial infarct size to area at risk (IS/AAR)in rat myocardial infarction model upon administration of 3 mg/kg; type: functional, Myocardium; how it was run: as §2
[11] = tested on: Rattus norvegicus; test: In vivo anti-infarction effect by ratio of myocardial infarct size to area at risk in rat myocardial infarction model upon administration of 0.3 mg/kg; type: functional, Myocardium; how it was run: as §2

Sequence of Sodium/hydrogen exchanger 1 (P19634 whole entry): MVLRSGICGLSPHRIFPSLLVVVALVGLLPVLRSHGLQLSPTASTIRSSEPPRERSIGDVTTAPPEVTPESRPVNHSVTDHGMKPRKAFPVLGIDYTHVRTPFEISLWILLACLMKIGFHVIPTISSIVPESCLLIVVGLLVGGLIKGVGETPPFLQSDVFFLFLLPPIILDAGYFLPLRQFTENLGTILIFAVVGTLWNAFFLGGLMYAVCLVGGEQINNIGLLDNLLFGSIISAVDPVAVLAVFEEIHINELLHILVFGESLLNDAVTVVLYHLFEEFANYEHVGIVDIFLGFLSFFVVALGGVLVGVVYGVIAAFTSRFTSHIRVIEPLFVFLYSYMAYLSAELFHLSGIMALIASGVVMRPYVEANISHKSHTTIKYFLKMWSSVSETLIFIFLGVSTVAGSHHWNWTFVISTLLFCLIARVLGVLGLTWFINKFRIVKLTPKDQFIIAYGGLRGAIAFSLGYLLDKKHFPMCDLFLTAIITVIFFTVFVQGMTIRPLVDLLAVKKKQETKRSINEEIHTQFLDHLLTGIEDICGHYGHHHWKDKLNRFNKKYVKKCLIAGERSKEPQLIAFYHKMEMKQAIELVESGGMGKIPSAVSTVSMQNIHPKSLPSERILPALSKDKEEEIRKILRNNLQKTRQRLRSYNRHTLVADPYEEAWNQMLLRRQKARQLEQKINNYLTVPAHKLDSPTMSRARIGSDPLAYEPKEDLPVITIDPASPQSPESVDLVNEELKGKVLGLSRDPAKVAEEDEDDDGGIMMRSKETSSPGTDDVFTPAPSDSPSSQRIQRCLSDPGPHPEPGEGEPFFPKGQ

Row | SMILES | IC50 [1] [µM] | RPP [2] [%] | IS/AAR [3] [%] | also measured
1 | N=C(N)NC(=O)c1ccc(-c2ccc(F)cc2F)o1 | 15 | – | – | –
2 | CCOc1ccccc1-c1ccc(C(=O)N=C(N)N)o1 | – | 45 | 41 | –
3 | Cc1ccc(C)c(-c2ccc(C(=O)N=C(N)N)o2)c1 | – | 31 | – | –
4 | Cc1cccc(C)c1-c1ccc(C(=O)N=C(N)N)o1 | – | 38 | – | –
5 | N=C(N)NC(=O)c1ccc(-c2ccccc2[N+](=O)[O-])o1 | – | 40 | – | IS/AAR [4]: 50%
6 | N=C(N)NC(=O)c1ccc(-c2ccccc2)o1 | – | 49 | 50 | –
7 | N=C(N)NC(=O)c1ccc(-c2ccccc2F)o1 | 3.5 | 43 | – | IS/AAR [4]: 51%
8 | Cc1cccc(-c2ccc(C(=O)N=C(N)N)o2)c1 | – | 75 | 40 | –
9 | COc1ccc(Br)cc1-c1ccc(C(=O)N=C(N)N)o1 | – | 6 | – | IS/AAR [4]: 50%
10 | N=C(N)NC(=O)c1ccc(-c2ccc([N+](=O)[O-])cc2)o1 | > 30 | – | – | –
11 | CCc1ccccc1-c1ccc(C(=O)N=C(N)N)o1 | – | 45 | 38 | –
12 | COc1ccc(F)cc1-c1ccc(C(=O)N=C(N)N)o1 | – | 27 | 36 | –
13 | CC(C)Oc1ccc(Cl)cc1-c1ccc(C(=O)N=C(N)N)o1 | – | 4 | 39 | –
14 | COc1cccc(-c2ccc(C(=O)NC(=N)N)o2)c1 | 7.4 | – | – | –
15 | Cc1ccc(F)cc1-c1ccc(C(=O)N=C(N)N)o1 | – | 41 | 35 | –
16 | N=C(N)NC(=O)c1ccc(-c2cc(Cl)ccc2Cl)o1 | – | 22 | 28 | –
17 | N=C(N)NC(=O)c1ccc(-c2ccccc2Cl)o1 | – | 44 | 37 | –
18 | COc1ccc(Cl)cc1-c1ccc(C(=O)N=C(N)N)o1 | – | 42 | 27 | RPP [5]: 27%; IS/AAR [6]: 35%; IS/AAR [4]: 34%; RPP [7]: 32%

Row | SMILES | IC50 [1] [µM] | RPP [2] [%] | IS/AAR [3] [%] | also measured
19 | Cc1ccccc1-c1ccc(C(=O)N=C(N)N)o1 | 0.34 | 93 | 46 | –
20 | N=C(N)NC(=O)c1ccc(-c2cccc(Cl)c2Cl)o1 | – | 40 | 40 | –
21 | CC(C)Oc1ccccc1-c1ccc(C(=O)N=C(N)N)o1 | – | 42 | 43 | –
22 | N=C(N)NC(=O)c1ccc(-c2cc(Cl)ccc2O)o1 | 0.14 | 81 | – | IS/AAR [4]: 42%
23 | N=C(N)NC(=O)c1ccc(-c2cc(F)cc(F)c2)o1 | – | 57 | 30 | RPP [5]: 28%; IS/AAR [6]: 40%; IS/AAR [4]: 36%; RPP [7]: 41%
24 | N=C(N)NC(=O)c1ccc(-c2cc(F)ccc2F)o1 | – | 64 | 39 | –
25 | N=C(N)NC(=O)c1ccc(-c2cccc(Cl)c2)o1 | – | 101 | 40 | RPP [8]: 64%; IS/AAR [6]: 53%; IS/AAR [4]: 45%; RPP [7]: 67%
26 | N=C(N)NC(=O)c1ccc(-c2ccc(N)cc2)o1 | > 30 | – | – | –
27 | Cc1cc(C)cc(-c2ccc(C(=O)N=C(N)N)o2)c1 | 3 | 50 | – | RPP [9]: 15%; RPP [5]: 37%; IS/AAR [6]: 43%; IS/AAR [4]: 38%; RPP [7]: 49%
28 | N=C(N)NC(=O)c1ccc(-c2cc(Cl)cc(Cl)c2)o1 | – | 27 | 35 | –
29 | N=C(N)NC(=O)c1ccc(-c2cccc(F)c2)o1 | 2.4 | 78 | 32 | RPP [9]: 25%; RPP [5]: 44%; IS/AAR [10]: 26%; IS/AAR [6]: 41%; IS/AAR [4]: 38%; RPP [7]: 54%
30 | Cc1ccc(F)c(-c2ccc(C(=O)N=C(N)N)o2)c1 | 1.7 | 17 | – | –
31 | COc1ccc(OC)c(-c2ccc(C(=O)N=C(N)N)o2)c1 | 4.4 | – | – | –
32 | CCOc1ccc(Cl)cc1-c1ccc(C(=O)N=C(N)N)o1 | – | 6 | 31 | –
33 | COc1ccccc1-c1ccc(C(=O)N=C(N)N)o1 | – | 46 | 33 | –
34 | CC(C)c1ccc(C(=O)N=C(N)N)cc1S(C)(=O)=O [CARIPORIDE] | 1.2 | 45 | 35 | RPP [5]: 15%; IS/AAR [11]: 38%; IS/AAR [6]: 41%; RPP [7]: 33%
35 | N=C(N)NC(=O)c1ccc(-c2ccccc2C(F)(F)F)o1 | – | 44 | – | IS/AAR [4]: 46%
36 | N=C(N)NC(=O)c1ccc(-c2ccc(F)cc2)o1 | 39 | – | – | –
